Laboratory results reported in ChEMBL document CHEMBL4706680, “Small-Molecule HSP27 Inhibitor Abolishes Androgen Receptors in Glioblastoma” (J Med Chem, 2021).
Activity calls are given as the source filed them. The rule behind the calls is not given here.

Columns and labels:
[1] = Toxicity in CD1 mouse assessed as acute pain at 80 mg/kg/day, ip administered thrice weekly and measured at day 10; assay type: organism-based; details: in vivo, 72 h, time 3 day
Procedure, shortened: (§1)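 Male CD-1 mice, four per group, given 80 mg/kg in PBS IP three times weekly; vehicle DMSO. Mice were euthanized when toxicity signs appeared, otherwise at day 10. Body weight was recorded at first and last dosing days. Non-fasted cardiac blood was taken after euthanasia for an automated hematology analyzer.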

[2] = tested on: U-87 MG; assay: Antiproliferative activity against human U87 cells assessed as reduction in cell viability incubated for 48 hrs by MTT assay; assay type: functional, cell-based, U-87MG ATCC
Procedure, shortened: (§2)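 MTT assay; 3000 cells/well in RPMI 1640 or DMEM with 10% FBS, seeded 24 h, then exposed 48 h to a range of concentrations in DMSO (final ≤0.1%); vehicle controls. MTT 1 mg/mL for 2 h at 37 °C, dye dissolved in DMSO, absorbance 570 nm; eight replicates; IC50 by nonlinear regression.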

[3] = tested on: T98G; assay: Antiproliferative activity against human T98G cells overexpressing AR assessed as reduction in cell viability incubated for 48 hrs by MTT assay; assay type: functional, cell-based; procedure, shortened: as §2
[4] = Toxicity in CD1 mouse assessed as decrease in body weight at 80 mg/kg/day, ip administered thrice weekly and measured at day 10; assay type: organism-based; details: in vivo, 72 h, time 3 day; procedure, shortened: as §1
[5] = tested on: A 172; assay: Antiproliferative activity against human A 172 cells assessed as reduction in cell viability incubated for 48 hrs by MTT assay; assay type: functional, cell-based; details: A 172, 48 h; procedure, shortened: as §2
[6] = tested on: U-251; assay: Antiproliferative activity against human U-251 cells assessed as reduction in cell viability incubated for 48 hrs by MTT assay; assay type: functional, cell-based; details: U-251, 48 h; procedure, shortened: as §2
[7] = Toxicity in CD1 mouse assessed as decrease in body weight at 80 mg/kg/day, ip administered thrice weekly and observed at day 5 to 7; assay type: organism-based; details: in vivo, 72 h, time 3 day; procedure, shortened: as §1
[8] = Dissociation constant, pKa of the compound; assay type: physicochemical
[9] = Toxicity in CD1 mouse assessed as effect on lymphocyte at 80 mg/kg/day, ip administered thrice weekly by hematology analyzer; assay type: organism-based; details: in vivo, 72 h, time 3 day; procedure, shortened: as §1
[10] = Toxicity in CD1 mouse assessed as effect on hemoglobin count at 80 mg/kg/day, ip administered thrice weekly by hematology analyzer; assay type: organism-based; details: in vivo, 72 h, time 3 day; procedure, shortened: as §1
[11] = Toxicity in CD1 mouse assessed as effect on basophil count at 80 mg/kg/day, ip administered thrice weekly by hematology analyzer; assay type: organism-based; details: in vivo, 72 h, time 3 day; procedure, shortened: as §1
[12] = Toxicity in CD1 mouse assessed as effect on MCV count at 80 mg/kg/day, ip administered thrice weekly by hematology analyzer; assay type: organism-based; details: in vivo, 72 h, time 3 day; procedure, shortened: as §1
[13] = Toxicity in CD1 mouse assessed as effect on hematocrit count at 80 mg/kg/day, ip administered thrice weekly by hematology analyzer; assay type: organism-based; details: in vivo, 72 h, time 3 day; procedure, shortened: as §1
[14] = Toxicity in CD1 mouse assessed as effect on MPV at 80 mg/kg/day, ip administered thrice weekly by hematology analyzer; assay type: organism-based; details: in vivo, 72 h, time 3 day; procedure, shortened: as §1
[15] = Toxicity in CD1 mouse assessed as reduction in food consumption at 80 mg/kg/day, ip administered thrice weekly and observed at day 5 to 7; assay type: organism-based; details: in vivo, 72 h, time 3 day; procedure, shortened: as §1
[16] = Toxicity in CD1 mouse assessed as effect on MCHC count at 80 mg/kg/day, ip administered thrice weekly by hematology analyzer; assay type: organism-based; details: in vivo, 72 h, time 3 day; procedure, shortened: as §1
[17] = Toxicity in CD1 mouse assessed as effect on PLT at 80 mg/kg/day, ip administered thrice weekly by hematology analyzer; assay type: organism-based; details: in vivo, 72 h, time 3 day; procedure, shortened: as §1
[18] = Toxicity in CD1 mouse assessed as effect on eosinophil count at 80 mg/kg/day, ip administered thrice weekly by hematology analyzer; assay type: organism-based; details: in vivo, 72 h, time 3 day; procedure, shortened: as §1
[19] = Toxicity in CD1 mouse assessed as effect on monocytes at 80 mg/kg/day, ip administered thrice weekly by hematology analyzer; assay type: organism-based; details: in vivo, 72 h, time 3 day; procedure, shortened: as §1
[20] = Toxicity in CD1 mouse assessed as effect on neutrophils count at 80 mg/kg/day, ip administered thrice weekly by hematology analyzer; assay type: organism-based; details: in vivo, 72 h, time 3 day; procedure, shortened: as §1
[21] = Toxicity in CD1 mouse assessed as induction of dehydration at 80 mg/kg/day, ip administered thrice weekly and observed at day 5 to 7; assay type: organism-based; details: in vivo, 72 h, time 3 day; procedure, shortened: as §1
[22] = Toxicity in CD1 mouse assessed as effect on WBC count at 80 mg/kg/day, ip administered thrice weekly by hematology analyzer; assay type: organism-based; details: in vivo, 72 h, time 3 day; procedure, shortened: as §1
[23] = Toxicity in CD1 mouse assessed as effect on RDW-CV at 80 mg/kg/day, ip administered thrice weekly by hematology analyzer; assay type: organism-based; details: in vivo, 72 h, time 3 day; procedure, shortened: as §1
[24] = Toxicity in CD1 mouse assessed as effect on RBC count at 80 mg/kg/day, ip administered thrice weekly by hematology analyzer; assay type: organism-based; details: in vivo, 72 h, time 3 day; procedure, shortened: as §1
[25] = Toxicity in CD1 mouse assessed as effect on MCH count at 80 mg/kg/day, ip administered thrice weekly by hematology analyzer; assay type: organism-based; details: in vivo, 72 h, time 3 day; procedure, shortened: as §1
[26] = target: Heat shock protein beta-1 (Homo sapiens) (UniProt P04792); details: T98G, dose 10.0 nM, time 12.0 hrs
Heat shock protein beta-1 (Homo sapiens), sequence (P04792 whole entry): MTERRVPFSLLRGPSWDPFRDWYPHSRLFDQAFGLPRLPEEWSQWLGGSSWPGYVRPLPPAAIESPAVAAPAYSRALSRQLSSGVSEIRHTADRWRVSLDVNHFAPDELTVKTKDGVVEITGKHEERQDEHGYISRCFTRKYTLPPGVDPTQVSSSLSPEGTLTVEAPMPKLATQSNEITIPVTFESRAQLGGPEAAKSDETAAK

SMILES	IC50 [2] [nM]	IC50 [3] [nM]	IC50 [5] [nM]	IC50 [6] [nM]	Activity [7]	Activity [9]	Activity [10]	Activity [11]	Activity [12]	Activity [13]	Activity [14]	Activity [15]	Activity [16]	Activity [17]	Activity [18]	Activity [19]	Activity [20]	Activity [21]	Activity [22]	Activity [23]	also measured
CCS(=O)(=O)Nc1ccc(NC(=O)c2ccc(OC)cc2)cc1OCc1cc(OC)ccc1OC	6.74	4.87	11.9	6.39	Non-Toxic	–	–	–	–	–	–	–	–	–	–	–	–	–	–	–	Activity [1]: Non-Toxic; Activity [4]: Non-Toxic
CS(=O)(=O)Nc1ccc([N+](=O)[O-])cc1Oc1ccccc1 [NIMESULIDE]	–	–	–	–	–	–	–	–	–	–	–	–	–	–	–	–	–	–	–	–	pKa [8]: 5.93
CCS(=O)(=O)N(C)c1ccc(NC(=O)c2ccc(OC)cc2)cc1OCc1cc(OC)ccc1OC	7.83	5.71	8.21	6.97	Toxic	Non-Toxic	Non-Toxic	Non-Toxic	Non-Toxic	Non-Toxic	Non-Toxic	Toxic	Non-Toxic	Non-Toxic	Non-Toxic	Non-Toxic	Non-Toxic	Toxic	Non-Toxic	Non-Toxic	Activity [24]: Non-Toxic; Activity [25]: Non-Toxic
C[C@]12CCC(=O)C[C@@H]1CC[C@@H]1[C@@H]2CC[C@]2(C)[C@@H](O)CC[C@@H]12	–	–	–	–	–	–	–	–	–	–	–	–	–	–	–	–	–	–	–	–	inhibition [26]: inactive
COc1ccc(C(=O)Nc2ccc(N(C)S(C)(=O)=O)c(OCc3cc(OC)ccc3OC)c2)cc1	3.05	1.85	3.13	1.57	Toxic	Non-Toxic	Non-Toxic	Non-Toxic	Non-Toxic	Non-Toxic	Non-Toxic	Toxic	Non-Toxic	Non-Toxic	Non-Toxic	Non-Toxic	Non-Toxic	Toxic	Non-Toxic	Non-Toxic	Activity [24]: Non-Toxic; Activity [25]: Non-Toxic
